Assay results collected from several papers.
Each line is one published result; the experiments were not run side by side.
Target: LIM domain kinase 2 (LIMK2, Homo sapiens, UniProt P53671)

| Compound | assay | conditions | measurement | value |
| --- | --- | --- | --- | --- |
| O=C(N[C@H]1CCCCC/C=C\C2C[C@@]2(C(=O)O)NC(=O)[C@@H]2C[C@@H](Oc3ccncc3)CN2C1=O)OC1CCCC1 (stereo partly drawn) | binding, competition with immobilised ligand | 1 µM | remaining binding | 93% |
| Cc1ccc(C(=O)Nc2ccc(CN3CCN(C)CC3)c(C(F)(F)F)c2)cc1C#Cc1cnc2cccnn12 | enzyme activity, inhibitor | 23.5 nM | remaining activity | 100% |
| c1cnn2ncc(-c3ccnc(N4CCC45COC5)n3)c2c1 | binding | 1 µM | remaining binding | 82% |
| CC(C)(C)c1nc(-c2cccc(NS(=O)(=O)c3c(F)cccc3F)c2F)c(-c2ccnc(N)n2)s1 | enzyme activity, inhibitor, radiometric | 1 µM | remaining activity | 87% |
| COc1cc(Cl)c(C(=O)N[C@@H](CN[C@H]2CC[C@@H](N)CC2)Cc2ccc(C#N)cc2)cc1-c1ccc(CN[C@H](C)c2ccc(C)cc2)o1 | enzyme activity, inhibitor | 1 µM | remaining activity | 101% |
| O=C(Nc1cnn(-c2csc(C(=O)NC3COC3)c2)c1)Nc1ccccc1Cl | enzyme activity, inhibitor | 5 µM | remaining activity | 96.8% |
| CN1CC(Oc2cnc(C#N)cc2-c2ccn3nc(NC(=O)C4CC4)cc3c2)C1 | enzyme activity, inhibitor | 1 µM | inhibition | 5% |
| CCOc1cc(-c2nncn2C)ccc1Nc1ncc2cc(C)nc(NCC(C)(C)C)c2n1 | cell-free assay, TR-FRET | 1 µM | inhibition | ≤ 15% |
| CC(C)(C)c1nc2c(s1)c1nc(N)ncc1c1ccc(NS(=O)(=O)c3c(F)cccc3F)c(F)c12 | enzyme activity, inhibitor, radiometric | 1 µM | remaining activity | 92% |
| O=C(NCc1ncc(C(F)(F)F)cc1Cl)c1ccc2c(c1)C1(CCS(=O)(=O)CC1)[C@@H](C1CC1)N2S(=O)(=O)c1ccc(F)cc1 | cell-free assay, competition with immobilised ligand | 1 µM | remaining binding | 94% |
| Nc1ncnc2occ(-c3ccc(NC(=O)Nc4cc(C(F)(F)F)ccc4F)cc3)c12 | cell-free assay, inhibitor | 20 µM | remaining signal | 8.8% |
| Cc1sc(C(=O)NC2COC2)cc1-n1cc(NC(=O)Nc2c(F)cccc2Cl)cn1 | enzyme activity, inhibitor | 10 µM | remaining activity | 113% |
